Screens (PubChem)
APJ agonist: activates the human apelin receptor APJ; P35414; CHO-K1 APJ PathHunter beta-arrestin, luminescence; 0% DMSO wells, 100% apelin; activation, % at 20 µM; hit rate 0.11% among 330,000;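 active = activation more than six SD over the plate average, tested at 20 µM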;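 also: 0% = DMSO alone and 100% = apelin-13 at 10 nM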
Target sequence (P35414 whole entry, looked up): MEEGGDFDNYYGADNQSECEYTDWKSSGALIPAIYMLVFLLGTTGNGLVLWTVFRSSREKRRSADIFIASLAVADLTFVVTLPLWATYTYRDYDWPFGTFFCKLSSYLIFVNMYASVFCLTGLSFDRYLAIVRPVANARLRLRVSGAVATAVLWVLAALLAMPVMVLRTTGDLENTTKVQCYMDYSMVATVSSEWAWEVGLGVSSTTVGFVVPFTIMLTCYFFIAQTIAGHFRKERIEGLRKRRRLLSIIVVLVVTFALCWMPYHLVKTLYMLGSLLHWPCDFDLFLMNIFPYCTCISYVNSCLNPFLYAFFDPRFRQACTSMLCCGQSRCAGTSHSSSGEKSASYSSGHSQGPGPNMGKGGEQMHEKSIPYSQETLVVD
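Assay system: CHO-K1 APJ beta-arrestin complementation cell line / Compound: single test compound dose, 20 µM final, 1% DMSO / Times: overnight seeding, 90 min compound at 25 °C, 1 h detection / Technique: beta-gal luminescence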
HTR2A ag: agonists of mouse serotonin 5-HT2A receptor (HTR2A); P35363; CHO-K1 mHTR2A beta-arrestin complementation, luminescence; percent of 30 µM serotonin response; activation, % at 7.6 µM; hit rate 0.66% among 360,000; AID 624169;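 active = activation above a run cutoff, the mean activation of all tested compounds plus 3 SD, cut at about 14% in these data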;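 also: 0% = plate median of compound wells and 100% = 30 µM serotonin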
EBI2 antag: antagonists of human EBI2 receptor. inhibition, % at 5 µM. hit rate 0.81% among 360,000. EBI2 beta-arrestin recruitment, luminescence, 7a,25-OHC stimulated. P32249. AID 651636; in the data active = inhibition above about 38%;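 also: enzyme fragment complementation signal reports receptor beta-arrestin coupling in cells; 0% = agonist plus DMSO wells and 100% = wells without agonist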
CCR6 antag: CCR6 (human) receptor antagonism; P51684; CHO-K1 CCR6 PathHunter beta-arrestin, luminescence, CCL20-stimulated; inhibition, % at 20 µM; hit rate 0.49% among 340,000;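 active = compounds whose inhibition of the agonist-driven luminescence signal at 20 µM reaches about 50%, limit read from the data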;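 also: cells stimulated with CCL20 at 14 nM final; plate controls were DMSO with CCL20 for no effect and DMSO without agonist for full effect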
CXCR6 block: blocks human CXCR6 beta-arrestin recruitment. hit rate 0.36% among 360,000. O00574. AID 602244. CHO-K1 PathHunter CXCR6 beta-arrestin, luminescence. inhibition, % at 20 µM; in the data active = inhibition above about 34%, passing the limit was not always enough;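 also: antagonist mode with CXCL16 agonist at 10 nM final; 0% = 10 nM CXCL16 with DMSO and 100% = unstimulated wells without agonist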
APJ antag: blocks the human apelin receptor APJ | hit rate 0.32% among 330,000 | CHO-K1 APJ beta-arrestin complementation, luminescence | inhibition, % at 20 µM | AID 2521;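 active = inhibition above about 40% at 20 µM, limit read from the data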;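 also: cells challenged with 10 nM apelin-13 agonist together with compound; plate controls were apelin-13 plus DMSO wells for no effect and DMSO wells lacking apelin-13 for full effect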
* hit, by the source's call; . = not tested or not shown. Sampled rows, rich in hits. Any-hit rate of the full collection: about 2.1%.

SMILES	APJ agonist	HTR2A ag	EBI2 antag	CCR6 antag	CXCR6 block	APJ antag
Fc1cccc(CCN2C(=S)NC[C@@H]2Cc2ccccc2)c1	-4	-2	-1	-6	0	-36
CCOc1ccc(/C=C/C(=O)c2ccccc2)cc1	-3	-2	10	9	2	13
Oc1c(C(Nc2ccccn2)c2cccnc2)cc(Cl)c2cccnc12 (stereo not given)	0	-31	50*	-10	2	24
Cc1cc(Br)ccc1-n1[nH]c(C)c(C=Nc2cccc3nsnc23)c1=O	-4	1	15	52*	33	-22
CC(=O)NNC(=O)c1ccncc1	1	0	-5	11	-2	16
CCC(C)[C@@H](NC(=O)OC(C)(C)C)c1nnc(S(=O)(=O)Cc2cccc(C)c2)o1 (stereo not given in full)	.	0	-5	38	53*	.
O=C1N=c2ccccc2=C1c1[nH]c(=S)[nH]c1O	-2	-6	-13	10	8	9
Cc1ccccc1OCCC(=O)N1CCN(S(=O)(=O)c2ccccc2F)CC1	4	-3	25	-2	-1	14
CC(C)C(=O)N(c1cc2sc(=O)oc2c2ccccc12)S(=O)(=O)c1cccs1	8	5	49*	25	4	-22
Cc1cc2oc(=O)c3c(c2cc1OCc1nn[nH]n1)CCCC3	-2	7	-8	24	-1	25
N#Cc1c(N)nc(SCC(=O)OCc2ccccc2)c(C#N)c1-c1ccco1	-2	-1	9	18	12	21
O=C1C=C(NCc2ccc(Cl)c(Cl)c2)CC1	-1	-2	1	14	-5	25
O=C(/C=C/c1cccs1)c1ccc(NC(=O)c2cccc(Br)c2)cc1	-2	-2	58*	14	11	-16
Cc1ccccc1-c1ccc(Nc2ccc(N3CCOCC3)cc2)nn1	2	-5	71*	-12	3	4
COc1ccc(N2CSC3=C(C#N)C(c4cc(OC)c(OC)cc4OC)CC(=O)N3C2)c(OC)c1 (stereo not given)	25*	0	-7	-10	-8	-16
CC[C@@H]1Cc2[nH][nH]c(=O)c2[C@@H](c2ccc(Cl)cc2)O1	.	-2	-4	.	-7	.
COc1cc(OC)cc(C(=O)N[C@H](C(=O)OCC(=O)c2c[nH]c3ccccc23)C(C)C)c1	0	-1	30	3	4	-8
Cc1[nH]n(-c2ccccc2)c(=O)c1C(C[N+](=O)[O-])c1ccc(Br)cc1 (stereo not given)	2	-5	1	36	45*	14
COc1ccc2[nH]c3c(c2c1)CCN1C(=O)C(CC(=O)NCCc2ccccn2)C[C@H](C(=O)N2CCOCC2)[C@@]31CCC1CCCC1 (stereo not given in full)	.	3	-8	10	1	.
O=C1/C(=C/c2ccc(O)c(O)c2)SC(=S)N1Nc1ccccc1	.	-4	6	61*	51*	.
COc1ccc(CS(=O)(=O)/C(Cl)=C(/Cl)C(=O)Nc2ccc(OC)nc2)cc1	-5	-8	72*	28	40	18
Oc1ccc(CN2CCN(Cc3ccccc3)CC2)c2cccnc12	-6	-6	68*	17	27	14
O=C(O)CCCCNCc1ccccc1	-2	-2	1	1	8	-6
CCCCNC(=S)NNC(=O)c1cc(-c2cccnc2)nc2ccccc12	-9	-10	1	54*	22	0
COc1ccc(C(=O)N2CCN(c3ccc(NC(=O)c4ccco4)cc3)CC2)cc1	-2	4	3	8	6	-11
SMILES	APJ agonist	HTR2A ag	EBI2 antag	CCR6 antag	CXCR6 block	APJ antag
CC1=NC(Nc2nc(C)c3ccccc3n2)=NC(C)(C)C1	.	-3	26	58*	37	.
CCOC(=O)/C(=C\c1ccc([N+](=O)[O-])o1)NC(=O)c1ccccc1	3	-2	0	11	-6	-14
NS(=O)(=O)c1ccc(NCc2cc(Cl)ccc2OCc2ccccc2F)cc1	-3	-6	17	54*	-12	-5
OCCCNc1ncnc2c1ncn2[C@H]1CN(Cc2cccs2)C[C@@H](CO)O1	.	3	-1	.	4	.
c1ccc(/N=C2\N=C(Nc3ccccn3)c3ccccc32)nc1	-4	5	-9	56*	31	24
COC(=O)/C=C\C(C#N)(C#N)N=Cc1ccc(OC)cc1	.	13	8	15	65*	.
